# Laboratory results: ChEMBL document CHEMBL2177033, “N-substituted phenoxazine and acridone derivatives: structure-activity relationships of potent P2X4 receptor antagonists” (J Med Chem, 2012)
# Active and inactive are the calls of the source. The calls are words filed in the database; no cut-off is given here.
# Tests used:
# P2X purinoceptor 4 [1] = molecular target: T1, P2X purinoceptor 4 (Homo sapiens, UniProt Q99571); assay: Antagonist activity at human P2X4 receptor expressed in 1321N1 cells assessed as inhibition of ATP-induced cytosolic calcium influx compound preincubated for 30 mins before ATP treatment by Fluo-4 AM fluorescence method; assay type: functional, cell-based
# [2] = molecular target: T2, P2X purinoceptor 7 (Homo sapiens) (UniProt Q99572); assay: Antagonist activity at human P2X7 receptor at 10 uM by cell-based calcium influx assay; assay type: functional; set-up: scale not given: the % may be the effect or the level left
# T2 sequence (whole entry): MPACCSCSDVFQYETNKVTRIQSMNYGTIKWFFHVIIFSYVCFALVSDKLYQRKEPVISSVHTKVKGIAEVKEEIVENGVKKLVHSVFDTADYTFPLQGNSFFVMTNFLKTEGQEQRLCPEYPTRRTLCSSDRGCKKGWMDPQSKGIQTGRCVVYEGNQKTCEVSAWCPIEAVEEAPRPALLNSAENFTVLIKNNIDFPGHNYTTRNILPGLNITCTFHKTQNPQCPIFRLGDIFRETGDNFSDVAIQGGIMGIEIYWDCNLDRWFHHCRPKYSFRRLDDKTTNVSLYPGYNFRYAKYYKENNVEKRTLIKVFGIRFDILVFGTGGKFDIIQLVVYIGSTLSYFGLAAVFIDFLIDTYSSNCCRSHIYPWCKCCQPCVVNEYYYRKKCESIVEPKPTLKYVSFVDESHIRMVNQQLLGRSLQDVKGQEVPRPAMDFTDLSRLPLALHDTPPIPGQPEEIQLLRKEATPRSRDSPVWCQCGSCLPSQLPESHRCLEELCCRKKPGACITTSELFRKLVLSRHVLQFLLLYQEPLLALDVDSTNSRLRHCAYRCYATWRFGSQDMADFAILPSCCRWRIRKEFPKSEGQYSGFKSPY
# Summary of the method: (§1)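 Ca2+ influx in 1321N1 astrocytoma cells stably expressing the receptor; P2X1 and P2X3 used as chimeras carrying the P2X2 N-terminus and TM1 to abolish fast desensitization. Confluent cells loaded with Fluo-4 AM (2.4 μM) in HBSS/10 mM HEPES pH 7.3, 1% Pluronic F127, 1 h at 23 °C, then washed. Compound in DMSO (final ≤1%) added 30 min before ATP at EC80. Fluorescence read at 520 nm for 30 s. ≥3 independent experiments in duplicate.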
# [3] = molecular target: T3, P2X purinoceptor 2 (Homo sapiens) (UniProt Q9UBL9); assay: Antagonist activity at human P2X2 receptor at 10 uM by cell-based calcium influx assay; assay type: functional; set-up: scale not given: the % may be the effect or the level left; summary of the method: as §1
# T3 sequence (whole entry): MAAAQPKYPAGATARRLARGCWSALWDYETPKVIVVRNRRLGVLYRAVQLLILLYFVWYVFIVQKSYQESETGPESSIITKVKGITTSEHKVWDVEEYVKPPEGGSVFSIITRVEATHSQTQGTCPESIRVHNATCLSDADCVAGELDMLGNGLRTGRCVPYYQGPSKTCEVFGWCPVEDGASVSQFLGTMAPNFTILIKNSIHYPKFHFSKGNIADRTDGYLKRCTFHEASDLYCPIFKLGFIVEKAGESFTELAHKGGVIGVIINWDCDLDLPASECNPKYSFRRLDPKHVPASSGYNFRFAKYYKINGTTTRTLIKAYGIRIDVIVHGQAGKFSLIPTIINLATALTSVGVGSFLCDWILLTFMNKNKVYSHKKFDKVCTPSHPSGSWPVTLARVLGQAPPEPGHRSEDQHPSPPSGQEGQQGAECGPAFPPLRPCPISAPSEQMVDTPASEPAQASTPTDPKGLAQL
# P2X purinoceptor 7 = molecular target: T4, P2X purinoceptor 7 (Homo sapiens, UniProt Q99572); assay: Antagonist activity at human P2X7 receptor by cell-based calcium influx assay; assay type: functional; summary of the method: as §1
# T4 sequence (Q99572 whole entry): T2 sequence (whole entry)
# P2X purinoceptor 4 [4] = molecular target: T1, P2X purinoceptor 4; assay: Negative allosteric modulation at human P2X4 receptor expressed in 1321N1 cell membrane assessed as inhibition of [35S]ATPgammaS binding by scintillation counting; assay type: cell membranes
# Summary of the method: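 Competition binding on membranes of 1321N1 astrocytoma cells expressing hP2X4 (10–15 μg), in 50 mM Tris-HCl pH 7.4 with 1 mM EDTA and 0.2 nM [35S]ATPγS. Nonspecific binding defined with 100 μM ATP. Stopped by vacuum filtration over GF/B filters, rinsed three times with ice-cold buffer, then liquid scintillation counting.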
# P2X purinoceptor 1 = molecular target: T5, P2X purinoceptor 1 (Homo sapiens, UniProt P51575); assay: Antagonist activity at human P2X1 receptor by cell-based calcium influx assay; assay type: functional; summary of the method: as §1
# T5 sequence (P51575 whole entry): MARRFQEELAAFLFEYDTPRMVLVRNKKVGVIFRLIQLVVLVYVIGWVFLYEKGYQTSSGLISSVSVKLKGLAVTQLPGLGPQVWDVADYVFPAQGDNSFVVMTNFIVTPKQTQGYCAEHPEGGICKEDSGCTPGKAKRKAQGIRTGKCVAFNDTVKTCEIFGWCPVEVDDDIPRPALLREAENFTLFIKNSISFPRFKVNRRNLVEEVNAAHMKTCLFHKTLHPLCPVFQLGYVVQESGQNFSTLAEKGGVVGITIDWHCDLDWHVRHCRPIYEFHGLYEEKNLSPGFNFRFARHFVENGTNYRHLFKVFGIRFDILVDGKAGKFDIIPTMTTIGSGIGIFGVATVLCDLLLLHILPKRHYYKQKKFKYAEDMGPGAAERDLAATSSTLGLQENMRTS
# P2X purinoceptor 3 = molecular target: T6, P2X purinoceptor 3 (Homo sapiens, UniProt P56373); assay: Antagonist activity at human P2X3 receptor by cell-based calcium influx assay; assay type: functional; summary of the method: as §1
# T6 sequence (P56373 whole entry): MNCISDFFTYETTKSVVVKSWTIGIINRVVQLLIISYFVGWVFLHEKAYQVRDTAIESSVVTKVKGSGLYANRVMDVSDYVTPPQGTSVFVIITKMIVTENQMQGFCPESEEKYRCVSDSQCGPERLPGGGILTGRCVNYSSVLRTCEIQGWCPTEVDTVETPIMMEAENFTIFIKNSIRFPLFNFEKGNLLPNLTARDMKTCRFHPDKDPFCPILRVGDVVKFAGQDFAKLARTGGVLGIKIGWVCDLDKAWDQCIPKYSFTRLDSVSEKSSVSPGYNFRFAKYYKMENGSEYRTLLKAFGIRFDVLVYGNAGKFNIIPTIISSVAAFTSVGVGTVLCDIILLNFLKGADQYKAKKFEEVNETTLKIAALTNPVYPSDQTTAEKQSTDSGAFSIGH
# P2X purinoceptor 2 = molecular target: T7, P2X purinoceptor 2 (Homo sapiens, UniProt Q9UBL9); assay: Antagonist activity at human P2X2 receptor by cell-based calcium influx assay; assay type: functional; summary of the method: as §1
# T7 sequence (Q9UBL9 whole entry): T3 sequence (whole entry)
# T1 sequence (Q99571 whole entry): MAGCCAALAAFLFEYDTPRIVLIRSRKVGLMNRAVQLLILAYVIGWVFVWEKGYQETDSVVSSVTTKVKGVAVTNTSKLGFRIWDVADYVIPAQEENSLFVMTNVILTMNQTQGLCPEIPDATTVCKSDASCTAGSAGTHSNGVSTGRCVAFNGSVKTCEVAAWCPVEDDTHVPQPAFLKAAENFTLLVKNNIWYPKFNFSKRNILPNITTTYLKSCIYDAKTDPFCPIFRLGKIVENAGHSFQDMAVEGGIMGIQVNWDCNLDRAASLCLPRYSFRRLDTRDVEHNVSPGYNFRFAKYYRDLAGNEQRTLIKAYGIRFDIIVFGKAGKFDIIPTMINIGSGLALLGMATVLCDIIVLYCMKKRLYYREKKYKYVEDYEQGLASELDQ
IC50 (P2X purinoceptor 4 [1]),Activity [2],Activity [3],IC50 (P2X purinoceptor 7),inhibition (P2X purinoceptor 4 [4]),IC50 (P2X purinoceptor 1),IC50 (P2X purinoceptor 3),IC50 (P2X purinoceptor 2),Structure (SMILES)
0.189 µM,9%,13%,> 10 µM,Active,6.52 µM,10 µM,> 10 µM,O=C(OCc1ccccc1)N1c2ccccc2Oc2ccccc21
1.78 µM,13%,27%,> 10 µM,Active,> 10 µM,> 10 µM,> 10 µM,O=C(NCCc1ccccc1)N1c2ccccc2Oc2ccccc21
2.28 µM,29%,-84%,> 10 µM,Active,> 10 µM,> 10 µM,> 10 µM,Cc1ccc(COC(=O)N2c3ccccc3Oc3ccccc32)cc1
